Results from ChEMBL document CHEMBL4613215, “Structure-Activity Relationships for a Series of (Bis(4-fluorophenyl)methyl)sulfinyl Alkyl Alicyclic Amines at the Dopamine Transporter: Functionalizing the Terminal Nitrogen Affects Affinity, Selectivity, and Metabolic Stability” (J Med Chem, 2020).

How the values were obtained:
[1] = molecular target: Sigma non-opioid intracellular receptor 1 (Cavia porcellus, UniProt Q60492); assay: Displacement of [3H]-(+)-pentazocine from Sigma1 receptor in guinea pig cortex membranes incubated for 120 mins by microbeta scintillation counting method; type: cell membranes
Chain of Sigma non-opioid intracellular receptor 1 (Q60492 whole entry): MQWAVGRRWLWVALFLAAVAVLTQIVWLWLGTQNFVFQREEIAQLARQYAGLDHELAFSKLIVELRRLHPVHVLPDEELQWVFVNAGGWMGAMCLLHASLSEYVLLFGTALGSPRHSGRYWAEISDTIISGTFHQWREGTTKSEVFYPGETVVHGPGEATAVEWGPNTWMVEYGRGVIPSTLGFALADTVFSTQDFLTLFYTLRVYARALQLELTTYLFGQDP

[2] = Stability in mouse liver microsomes at 10 uM after 60 mins in presence of NADPH by LC-MS/MS analysis; type: ADME, Microsome; details: 1 h
[3] = molecular target: Sodium-dependent serotonin transporter (Rattus norvegicus, UniProt P31652); assay: Displacement of [3H]citalopram from SERT in Sprague-Dawley rat midbrain membranes incubated for 60 mins by microbeta scintillation counting method; type: cell membranes, Membrane
Chain of Sodium-dependent serotonin transporter (P31652 whole entry): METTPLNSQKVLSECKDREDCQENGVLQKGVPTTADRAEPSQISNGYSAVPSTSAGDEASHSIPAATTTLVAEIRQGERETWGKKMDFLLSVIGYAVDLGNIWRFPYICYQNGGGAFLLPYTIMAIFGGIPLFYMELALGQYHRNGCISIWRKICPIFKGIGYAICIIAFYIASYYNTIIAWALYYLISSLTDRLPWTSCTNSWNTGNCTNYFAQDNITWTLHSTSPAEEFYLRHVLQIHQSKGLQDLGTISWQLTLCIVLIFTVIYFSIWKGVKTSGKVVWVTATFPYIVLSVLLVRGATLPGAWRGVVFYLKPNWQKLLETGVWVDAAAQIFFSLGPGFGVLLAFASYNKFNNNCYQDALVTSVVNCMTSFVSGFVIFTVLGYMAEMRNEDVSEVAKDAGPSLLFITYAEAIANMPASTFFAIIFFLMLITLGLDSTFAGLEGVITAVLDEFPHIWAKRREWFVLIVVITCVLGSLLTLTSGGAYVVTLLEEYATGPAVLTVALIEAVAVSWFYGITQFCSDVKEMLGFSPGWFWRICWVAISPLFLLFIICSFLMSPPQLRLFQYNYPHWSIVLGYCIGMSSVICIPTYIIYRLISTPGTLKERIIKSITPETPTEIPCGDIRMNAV

[4] = molecular target: Sodium-dependent dopamine transporter (Rattus norvegicus, UniProt P23977); assay: Displacement of [3H]WIN35428 from DAT in Sprague-Dawley rat striatum membranes incubated for 120 mins by microbeta scintillation counting method; type: cell membranes, Membrane
Chain of Sodium-dependent dopamine transporter (Rattus norvegicus, UniProt P23977) (P23977 whole entry): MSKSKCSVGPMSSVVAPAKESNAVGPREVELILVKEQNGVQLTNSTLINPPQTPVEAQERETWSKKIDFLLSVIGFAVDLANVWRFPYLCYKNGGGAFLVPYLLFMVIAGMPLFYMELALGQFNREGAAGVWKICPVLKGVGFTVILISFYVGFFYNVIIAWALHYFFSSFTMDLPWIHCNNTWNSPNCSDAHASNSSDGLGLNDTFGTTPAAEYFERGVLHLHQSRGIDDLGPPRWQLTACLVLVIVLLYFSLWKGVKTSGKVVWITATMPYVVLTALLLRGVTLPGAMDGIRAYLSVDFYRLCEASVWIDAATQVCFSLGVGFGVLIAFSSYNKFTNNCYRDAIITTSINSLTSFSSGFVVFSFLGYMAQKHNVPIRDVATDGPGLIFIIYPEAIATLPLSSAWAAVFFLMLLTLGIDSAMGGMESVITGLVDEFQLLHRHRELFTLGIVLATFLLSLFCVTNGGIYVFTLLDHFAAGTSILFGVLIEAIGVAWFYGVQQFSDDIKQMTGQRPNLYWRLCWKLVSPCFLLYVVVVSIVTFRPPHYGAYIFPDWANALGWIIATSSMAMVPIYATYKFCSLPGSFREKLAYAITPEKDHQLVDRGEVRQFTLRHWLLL

[5] = Half life in rat liver microsomes at 10 uM in presence of NADPH generating system by LC-MS/MS analysis; type: ADME, Microsome
[6] = molecular target: T1, Sodium-dependent dopamine transporter (Homo sapiens, UniProt Q01959); assay: Inhibition of human DAT transiently expressed in COS7 cells assessed as reduction in [3H]-DA uptake measured after 5 mins by beta-scintillation counting method; type: cell-based, COS-7
T1 sequence (Q01959 whole entry): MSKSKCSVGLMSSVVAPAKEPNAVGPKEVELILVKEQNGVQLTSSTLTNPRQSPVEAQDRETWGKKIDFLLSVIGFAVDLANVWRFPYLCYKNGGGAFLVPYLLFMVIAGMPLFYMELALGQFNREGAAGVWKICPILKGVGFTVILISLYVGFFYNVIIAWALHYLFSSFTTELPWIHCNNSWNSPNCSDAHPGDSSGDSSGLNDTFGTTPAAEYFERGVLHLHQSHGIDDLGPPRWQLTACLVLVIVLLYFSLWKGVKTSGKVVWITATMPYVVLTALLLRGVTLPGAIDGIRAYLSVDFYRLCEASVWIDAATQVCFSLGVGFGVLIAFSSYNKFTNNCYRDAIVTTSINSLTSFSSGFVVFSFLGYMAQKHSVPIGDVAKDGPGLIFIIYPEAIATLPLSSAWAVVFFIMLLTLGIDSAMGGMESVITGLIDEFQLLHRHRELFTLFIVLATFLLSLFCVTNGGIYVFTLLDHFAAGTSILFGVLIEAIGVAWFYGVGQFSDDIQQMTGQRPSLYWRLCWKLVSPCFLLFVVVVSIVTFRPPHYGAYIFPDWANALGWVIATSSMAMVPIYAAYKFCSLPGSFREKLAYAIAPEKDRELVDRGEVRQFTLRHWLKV

[7] = species on record: Rattus norvegicus; assay: Selectivity ratio of Ki for displacement of [3H]citalopram from in SERT Sprague-Dawley rat midbrain membranes to Ki for displacement of [3H]WIN 35428 from DAT in Sprague-Dawley rat striatum membranes
[8] = Stability in mouse liver microsomes assessed as parent compound remaining at 10 uM after 60 mins in presence of NADPH by LC-MS/MS analysis; type: ADME, Microsome; details: read-out: Stability
[9] = Selectivity ratio of IC50 for inhibition of human ERG to Ki for displacement of [3H]WIN 35428 from DAT in Sprague-Dawley rat striatum membranes
[10] = Displacement of [3H]WIN35428 from DAT Y156F mutant (unknown origin) transiently expressed in COS7 cells incubated for > 90 mins by beta scintillation counting method; type: cell-based, Homo sapiens; details: cos-7
[11] = molecular target: T1, Sodium-dependent dopamine transporter; assay: Displacement of [3H]WIN35428 from DAT (unknown origin) transiently expressed in COS7 cells incubated for > 90 mins by beta scintillation counting method; type: cell-based, COS-7
[12] = species on record: Homo sapiens; assay: Selectivity ratio of Ki for displacement of [3H]WIN35428 from DAT Y156F mutant (unknown origin) transiently expressed in COS7 cells to Ki for displacement of [3H]WIN35428 from DAT (unknown origin) transiently expressed in COS7 cells; type: cell-based
[13] = Half life in mouse liver microsomes at 10 uM in presence of NADPH by LC-MS/MS analysis; type: ADME, Microsome
[14] = Half life in human liver microsomes at 10 uM after 60 mins in presence of NADPH by LC-MS/MS analysis; type: ADME, Microsome; details: for half-life at 10 µM: liver microsomes
[15] = Drug metabolism in mouse liver microsomes assessed as 1-(2-((Bis(4-fluorophenyl)methyl)thio)ethyl)-3,5-cis-dimethylpiperazine metabolite formation by HPLC/MS analysis; type: ADME, Microsome
[16] = molecular target: Voltage-gated inwardly rectifying potassium channel KCNH2 (Homo sapiens, UniProt Q12809); assay: Inhibition of human ERG
Chain of Voltage-gated inwardly rectifying potassium channel KCNH2 (Q12809 whole entry): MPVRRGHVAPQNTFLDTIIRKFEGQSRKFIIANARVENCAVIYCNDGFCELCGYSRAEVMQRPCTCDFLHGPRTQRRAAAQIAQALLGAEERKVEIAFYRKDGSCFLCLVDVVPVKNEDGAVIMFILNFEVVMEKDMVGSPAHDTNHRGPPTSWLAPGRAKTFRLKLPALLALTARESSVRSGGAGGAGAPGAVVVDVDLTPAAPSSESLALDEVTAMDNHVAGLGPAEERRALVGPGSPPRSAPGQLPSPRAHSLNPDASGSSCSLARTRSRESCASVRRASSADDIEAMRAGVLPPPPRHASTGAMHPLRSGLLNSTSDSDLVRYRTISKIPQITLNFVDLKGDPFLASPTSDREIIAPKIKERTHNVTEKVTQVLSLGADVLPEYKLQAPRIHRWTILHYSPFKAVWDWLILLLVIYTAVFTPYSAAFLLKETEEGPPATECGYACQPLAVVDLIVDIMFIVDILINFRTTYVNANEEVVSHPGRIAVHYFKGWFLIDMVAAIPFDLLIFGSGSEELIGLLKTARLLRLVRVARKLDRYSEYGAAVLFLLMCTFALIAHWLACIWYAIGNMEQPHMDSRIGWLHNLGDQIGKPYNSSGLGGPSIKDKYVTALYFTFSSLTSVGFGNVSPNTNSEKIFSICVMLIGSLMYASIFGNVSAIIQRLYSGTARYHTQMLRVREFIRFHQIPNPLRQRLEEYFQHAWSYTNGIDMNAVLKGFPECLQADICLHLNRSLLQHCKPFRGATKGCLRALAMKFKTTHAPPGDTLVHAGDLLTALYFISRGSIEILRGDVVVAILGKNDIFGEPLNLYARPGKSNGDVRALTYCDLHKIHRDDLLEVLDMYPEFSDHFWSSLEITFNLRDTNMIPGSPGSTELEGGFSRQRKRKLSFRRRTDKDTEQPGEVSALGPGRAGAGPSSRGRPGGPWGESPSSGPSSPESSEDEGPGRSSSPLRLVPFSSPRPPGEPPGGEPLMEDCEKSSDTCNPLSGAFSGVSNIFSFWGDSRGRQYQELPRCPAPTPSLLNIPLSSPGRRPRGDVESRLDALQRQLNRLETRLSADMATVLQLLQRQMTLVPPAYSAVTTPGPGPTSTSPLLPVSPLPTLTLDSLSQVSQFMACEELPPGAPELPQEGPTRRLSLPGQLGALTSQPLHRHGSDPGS

[17] = Stability in human liver microsomes assessed as parent compound remaining at 10 uM after 60 mins in presence of NADPH by LC-MS/MS analysis; type: ADME, Microsome; details: read-out: Stability
[18] = Effect on locomotor activity in mouse assessed as increase in total ambulations at 1 to 30 mg/kg, ip measured during 30 mins of 2 hrs test by open field test; type: ADME, organism-based; details: in vivo
Outline: (§1)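 Mice acclimatized ~2 h, injected i.p. then placed immediately in open-field chambers with infrared beam arrays; beam breaks over 2 h converted to distance; maximum distance per 30 min reported; n=6 per group, each mouse used once; two-way ANOVA (Drug, Dose) with Tukey post-hoc versus vehicle.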

[19] = Effect on locomotor activity in mouse assessed as increase in total ambulations at 3 to 56 mg/kg, ip measured during 30 mins of 2 hrs test by open field test; type: ADME, organism-based; details: in vivo; outline: as §1
[20] = Effect on locomotor activity in mouse assessed as increase in total ambulations at 3 to 30 mg/kg, ip measured during 30 mins of 2 hrs test by open field test; type: ADME, organism-based; details: in vivo; outline: as §1
[21] = Effect on locomotor activity in mouse assessed as increase in total ambulations at 1 to 10 mg/kg, ip measured during 30 mins of 2 hrs test by open field test; type: ADME, organism-based; details: in vivo; outline: as §1

Row | Structure (SMILES) | Ki [1] [µM] | Stability [2] | Ki [3] [µM] | Ki [4] [µM] | Ratio Ki [7] | other results
1 | C[C@@H](O)CN1CCN(CC[S+]([O-])C(c2ccc(F)cc2)c2ccc(F)cc2)CC1 (some centres undefined) | 0.902 | Stable | 81.5 | 0.782 |  | 
2 | CC(O)CN1CCN(CCSC(c2ccc(F)cc2)c2ccc(F)cc2)CC1 (centres undefined) |  |  |  |  |  | half-life at 10 µM [5]: 14 min
3 | OC(CN1CCC2(CCN(CCSC(c3ccc(F)cc3)c3ccc(F)cc3)CC2)C1)c1ccccc1 (centres undefined) | 0.0455 |  |  | 0.127 | 1 | Ki [6]: 0.268 µM; remaining at 1 h, 10 µM [8]: 30 to 44%; Selectivity ratio [9]: 13; Ki [10]: 0.239 µM; Ki [11]: 0.104 µM; Ratio Ki [12]: 2.3
4 | CC(O)CN1[C@H](C)CN(CCSC(c2ccc(F)cc2)c2ccc(F)cc2)C[C@@H]1C (mixture of isomers) | 0.00562 |  |  | 0.0231 |  | Ki [6]: 0.1 µM; half-life at 10 µM [13]: 20 min; t1/2 ([14]; microsomes, 1 h, 10 µM): > 40 min; Drug metabolism [15]: Metabolite_Detected; remaining at 1 h, 10 µM [8]: < 10%; IC50 [16]: 0.635 µM; remaining at 1 h, 10 µM [17]: > 30%; Ki [11]: 0.0583 µM; Activity [18]: Non-Toxic
5 | [O-][S+](CCCN1CCN(CCCc2ccccc2)CC1)C(c1ccc(F)cc1)c1ccc(F)cc1 (centres undefined) | 0.0394 | Unstable | 1.1 | 0.0403 | 27 | 
6 | [O-][S+](CCN1CCN(CC(O)Cc2ccc(F)cc2)CC1)C(c1ccc(F)cc1)c1ccc(F)cc1 (centres undefined) | 0.0737 | Unstable | 12.3 | 0.00129 | 9540 | 
7 | OC(Cc1ccc(F)cc1)CN1CCN(CCSC(c2ccc(F)cc2)c2ccc(F)cc2)CC1 (centres undefined) | 0.0294 | Unstable | 1.37 | 0.00172 | 796 | 
8 | COc1ccc(CC(O)CN2CCN(CCSC(c3ccc(F)cc3)c3ccc(F)cc3)CC2)cc1 (centres undefined) | 0.00965 |  | 1.42 | 0.00191 | 743 | 
9 | C[C@H](O)CN1CCN(CC[S+]([O-])C(c2ccc(F)cc2)c2ccc(F)cc2)CC1 (some centres undefined) | 0.284 | Stable | 200 | 0.536 |  | 
10 | CC(=O)CN1CCN(CCSC(c2ccc(F)cc2)c2ccc(F)cc2)CC1 | 0.00108 |  | 17.4 | 0.182 | 96 | 
11 | O[C@@H](Cc1ccccc1)CN1CCN(CCSC(c2ccc(F)cc2)c2ccc(F)cc2)CC1 | 0.00772 | Unstable | 1.39 | 0.00153 | 908 | 
12 | CC(O)CN1CCC2(CCN(CC[S+]([O-])C(c3ccc(F)cc3)c3ccc(F)cc3)CC2)C1 (centres undefined) | 0.0651 |  |  |  | 1.4 | 
13 | CC(O)CN1CCN(CC[S+]([O-])C(c2ccc(F)cc2)c2ccc(F)cc2)CC1 (centres undefined) |  |  |  |  |  | half-life at 10 µM [13]: 126 min; Activity [19]: Non-Toxic; half-life at 10 µM [5]: 126 min
14 | OC(Cc1ccc(C(F)(F)F)cc1)CN1CCN(CCSC(c2ccc(F)cc2)c2ccc(F)cc2)CC1 (centres undefined) | 0.187 |  | 4.48 | 0.0234 | 191 | 
15 | C[C@@H]1CN(CCSC(c2ccc(F)cc2)c2ccc(F)cc2)C[C@H](C)N1CC(O)Cc1ccccc1 (some centres undefined) | 0.0152 |  |  |  | 805 | 
16 | CC(O)CN1[C@H](C)CN(CC[S+]([O-])C(c2ccc(F)cc2)c2ccc(F)cc2)C[C@@H]1C (some centres undefined) | 0.315 |  |  |  | 78 | Ki [6]: 0.552 µM; remaining at 1 h, 10 µM [8]: 30 to 44%; IC50 [16]: 7.3 µM; Ki [10]: 3.03 µM; Ki [11]: 0.406 µM; Ratio Ki [12]: 7.5

Row | Structure (SMILES) | Ki [1] [µM] | Stability [2] | Ki [3] [µM] | Ki [4] [µM] | Ratio Ki [7] | other results
17 | COC(=O)[C@H]1[C@@H](OC(=O)c2ccccc2)C[C@@H]2CC[C@H]1N2C [COCAINE] |  |  |  |  |  | Activity [20]: Toxic
18 | O[C@H](Cc1ccccc1)CN1CCN(CCSC(c2ccc(F)cc2)c2ccc(F)cc2)CC1 | 0.0236 | Unstable | 0.813 | 0.00393 | 207 | 
19 | C[C@@H]1CN(CC[S+]([O-])C(c2ccc(F)cc2)c2ccc(F)cc2)C[C@H](C)N1CC(O)Cc1ccccc1 (some centres undefined) | 0.0754 |  |  |  | 379 | Ki [6]: 0.0111 µM; remaining at 1 h, 10 µM [8]: < 10%; IC50 [16]: 0.0915 µM; Selectivity ratio [9]: 30; Ki [10]: 0.0191 µM; Ki [11]: 0.00383 µM; Ratio Ki [12]: 5.8
20 | [O-][S+](CCN1CCN(C[C@H](O)Cc2ccccc2)CC1)C(c1ccc(F)cc1)c1ccc(F)cc1 (some centres undefined) | 0.331 | Unstable | 18.7 | 0.00363 | 5150 | 
21 | Fc1ccc(C(SCCCN2CCN(CCCc3ccccc3)CC2)c2ccc(F)cc2)cc1 | 0.0292 |  | 1.06 | 0.00868 | 122 | 
22 | CCC(=O)N1CCN(CCSC(c2ccc(F)cc2)c2ccc(F)cc2)CC1 | 0.0332 |  | 2.49 | 5.08 | 0.5 | 
23 | [O-][S+](CCN1CCN(C[C@@H](O)Cc2ccccc2)CC1)C(c1ccc(F)cc1)c1ccc(F)cc1 (some centres undefined) | 0.0274 | Unstable | 21.3 | 0.00134 | 15900 | 
24 | C[C@@H]1CN(CCSC(c2ccc(F)cc2)c2ccc(F)cc2)C[C@H](C)N1 | 0.111 |  | 13.1 | 0.0923 | 141 | 
25 | C[C@H](O)CN1[C@H](C)CN(CCSC(c2ccc(F)cc2)c2ccc(F)cc2)C[C@@H]1C | 0.00595 |  | 15.6 | 0.0285 |  | Activity [21]: Non-Toxic; half-life at 10 µM [14]: > 40 min; remaining at 1 h, 10 µM [8]: 10%; remaining at 1 h, 10 µM [17]: > 30%
26 | COc1ccc(CC(O)CN2CCN(CC[S+]([O-])C(c3ccc(F)cc3)c3ccc(F)cc3)CC2)cc1 (centres undefined) | 0.0318 | Unstable | 14.6 | 0.00301 | 4850 | 
27 | C[C@@H](O)CN1CCN(CCSC(c2ccc(F)cc2)c2ccc(F)cc2)CC1 | 0.00303 |  | 2.84 | 0.0732 | 40 | 
28 | C[C@@H]1CN(CCSC(c2ccc(F)cc2)c2ccc(F)cc2)C[C@H](C)N1C[C@@H](C)O | 0.00219 |  | 19.8 | 0.0394 |  | Activity [21]: Non-Toxic; half-life at 10 µM [14]: > 40 min; remaining at 1 h, 10 µM [8]: 30%; remaining at 1 h, 10 µM [17]: > 30%
29 | [O-][S+](CCN1CCN(CC(O)Cc2ccc(C(F)(F)F)cc2)CC1)C(c1ccc(F)cc1)c1ccc(F)cc1 (centres undefined) | 0.147 | Unstable | 11.6 | 0.0117 | 991 | 
30 | C[C@H](O)CN1CCN(CCSC(c2ccc(F)cc2)c2ccc(F)cc2)CC1 | 0.00258 |  | 3.94 | 0.0379 | 104 | 
31 | O=C(CCc1ccccc1)N1CCN(CCSC(c2ccc(F)cc2)c2ccc(F)cc2)CC1 | 0.294 |  | 2.54 | 2.83 | 0.9 | 
